High-throughput results from PubChem BioAssay.
S1P4 agonist: activates the human S1P4 receptor. hit rate 0.35% among 220,000. activation, % at 4.98 µM. AID 1509. O95977. S1P4-expressing cell line, agonist reporter assay; in the data active = activation above about 11%;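 note: 0% = DMSO vehicle and 100% = reference agonist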
NPY-Y2 PAM-ag: potentiators or agonists of human neuropeptide Y receptor Y2. P49146. cells expressing NPY-Y2, potentiator/agonist read-out. activation, % at 3.6 µM. hit rate 0.45% among 220,000. AID 1359; in the data active = activation above about 27%;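 note: cells stimulated with NPY near EC25 plus isoproterenol at EC100; 0% = vehicle plus submaximal agonist and 100% = vehicle plus saturating agonist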
NPY1 pot ag: potentiates or activates human NPY-Y1 receptor; P25929; NPY-Y1 expressing cells, potentiator/agonist activation; activation, % at 3.6 µM; hit rate 0.37% among 220,000; in the data active = activation above about 33%, passing the limit was not always enough;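 note: cells stimulated with NPY at EC10 then isoproterenol at EC100; 0% = low agonist plus stimulus and 100% = saturating agonist plus stimulus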
Target sequence (P25929 whole entry, looked up): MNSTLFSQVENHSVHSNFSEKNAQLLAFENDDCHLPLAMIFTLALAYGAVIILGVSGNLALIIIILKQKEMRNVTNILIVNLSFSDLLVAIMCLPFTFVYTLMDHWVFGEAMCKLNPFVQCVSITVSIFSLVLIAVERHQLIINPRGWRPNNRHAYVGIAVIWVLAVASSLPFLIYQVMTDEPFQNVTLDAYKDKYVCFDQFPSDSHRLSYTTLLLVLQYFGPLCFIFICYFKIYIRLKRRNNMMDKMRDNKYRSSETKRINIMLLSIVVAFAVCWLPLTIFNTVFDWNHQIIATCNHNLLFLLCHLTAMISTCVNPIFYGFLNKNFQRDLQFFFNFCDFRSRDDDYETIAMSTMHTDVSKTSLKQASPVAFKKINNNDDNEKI
NPY Y1 blocker: blocks the human neuropeptide Y Y1 receptor; hit rate 1% among 200,000; HEK293-CNG Y1 cells, membrane potential fluorescence; NPY at EC95, then isoproterenol; inhibition, % at 3.6 µM; P25929;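 active = inhibition above the campaign mean inhibition of all tested compounds plus 3 SD, cut at about 20% in these data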;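 note: 0% = DMSO wells given NPY plus isoproterenol and 100% = isoproterenol alone without NPY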
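Test system: HEK293 cells co-expressing NPY Y1 receptor and cyclic-nucleotide gated channel; Also added: NPY (25 nM), isoproterenol (1 µM), Ro 20-1724 (25 µM); Compound dosing: one concentration, 3.6 µM, in 0.4% DMSO; Timing: dye 3 h, compound 60 min room temperature, stimulation 45 min; Technique: Membrane-potential fluorescent dye readout.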
NPY Y2 blocker: antagonists of human neuropeptide Y receptor Y2; P49146; hit rate 0.99% among 140,000; AID 793; inhibition, % at 2.7 µM; NPY-Y2 expressing cells, antagonist mode;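 note: 0% = vehicle with agonist challenge and 100% = reference antagonist with challenge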
S1P4 antagonist: blocks the human S1P4 receptor; O95977; S1P4-expressing cells, antagonist mode, reporter read-out; inhibition, % at 4.98 µM; hit rate 0.26% among 220,000; AID 1510; in the data active = inhibition above about 29%;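 note: 0% = wells stimulated with agonist and 100% = vehicle wells without agonist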
NPY1 antag conf: confirmation of human neuropeptide Y receptor Y1 antagonists; hit rate 21% among 1,200; shares compounds with NPY Y1 blocker; AID 1254; HEK293-CNG NPY-Y1, membrane potential fluorescence, cAMP; NPY challenge against isoproterenol-raised cAMP; inhibition, % at 3.6 µM; in the data active = inhibition above about 20%;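 note: 0% = vehicle with agonist plus stimulus and 100% = stimulus alone without agonist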
NPY-Y2 antag ct: antagonizes human NPY-Y2, counter-screen to NPY-Y1 antagonists; hit rate 28% among 1,200; inhibition, % at 3.6 µM; HEK293 NPY-Y2 CNG membrane potential fluorescence, antagonism; cells given NPY, then isoproterenol; shares compounds with NPY Y1 blocker;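 note: 0% = DMSO with agonist challenge and 100% = reference antagonist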
Active calls of the source: *. This is a sample that favours compounds with a hit; in the whole collection about 2.4% have one here. Cut-off read from the data, not from the text of the source, unless noted: active = inhibition above about 17%; inactive = the rest.

`Cn1nc(C(F)(F)F)c(-c2ccc(F)cc2)c1NC(=O)c1ccco1` gave S1P4 agonist 1, NPY-Y2 PAM-ag -1, NPY1 pot ag 6 and S1P4 antagonist -11.
`CCCCNC(=O)c1sc2nc(C)cc(COC)c2c1-n1cccc1` gave S1P4 agonist -1, NPY-Y2 PAM-ag -22, NPY1 pot ag -44, NPY Y1 blocker 21*, NPY Y2 blocker 9, S1P4 antagonist 3, NPY1 antag conf 20 and NPY-Y2 antag ct 12.
For Cc1cccc(-n2c3nc(=O)[nH]c(=O)c-3cc3c(C)nn(-c4ccccc4)c32)c1C the results were S1P4 agonist 4, NPY-Y2 PAM-ag -4, NPY1 pot ag -6, NPY Y1 blocker -4, NPY Y2 blocker 0 and S1P4 antagonist -12.
CC1CC(C)CN(S(=O)(=O)c2ccc(C(=O)N(c3ccccn3)C3CCCCC3)cc2)C1 (configuration not stated) was read as S1P4 agonist 1, NPY-Y2 PAM-ag -5, NPY1 pot ag -15, NPY Y1 blocker 31*, S1P4 antagonist 12, NPY1 antag conf 9 and NPY-Y2 antag ct 7.
`CCCCn1c(SCC(=O)NC(C)CC)nc2ccc(N3CCOCC3)cc2c1=O` (configuration not stated) gave S1P4 agonist 4, NPY-Y2 PAM-ag 8, NPY1 pot ag 5, NPY Y1 blocker 23*, NPY Y2 blocker 2, S1P4 antagonist -4, NPY1 antag conf -1 and NPY-Y2 antag ct 3.
Screening COC(=O)c1ccc(-c2noc(CN3CCCCC3c3nccn3C)n2)cc1 (configuration not stated) returned S1P4 agonist 1, NPY-Y2 PAM-ag -1, NPY1 pot ag -5, NPY Y1 blocker 33*, S1P4 antagonist 11, NPY1 antag conf 9 and NPY-Y2 antag ct 12.
`CCCCC12CN3CC(C)(CN(C1)C31C(=O)N(C)c3ccc(C)cc31)C2=O` (configuration not stated) gave S1P4 agonist -3, NPY-Y2 PAM-ag 11, NPY1 pot ag -7, NPY Y1 blocker 21*, NPY Y2 blocker 3, S1P4 antagonist 2, NPY1 antag conf 2 and NPY-Y2 antag ct 8.
Screening O=C(NC1CCCCC1)C(c1ccncc1)N(Cc1ccc2c(c1)OCO2)C(=O)c1cnsn1 (configuration not stated) returned S1P4 agonist 2, NPY-Y2 PAM-ag -7, NPY1 pot ag -24, NPY Y1 blocker 25*, NPY Y2 blocker 11, S1P4 antagonist 1, NPY1 antag conf 28* and NPY-Y2 antag ct 17.
`CCn1c(Cn2nnc(-c3ccccc3)n2)nnc1SCC(=O)Nc1cccc(C(C)=O)c1` gave S1P4 agonist -1, NPY-Y2 PAM-ag 20, NPY1 pot ag 1, NPY Y1 blocker -8, NPY Y2 blocker -4 and S1P4 antagonist 1.
Cc1cc(C)c(N=C2CCCN2Cc2ccccc2)c(C#N)c1 was read as S1P4 agonist 0, NPY-Y2 PAM-ag 11, NPY1 pot ag 5, NPY Y1 blocker 6, NPY Y2 blocker 12 and S1P4 antagonist 5.
`O=C(O)CCNS(=O)(=O)c1ccc2c(c1)CCCC2` gave S1P4 agonist 2, NPY-Y2 PAM-ag 1, NPY1 pot ag 6, NPY Y1 blocker 2 and S1P4 antagonist -17.
`Cc1c(Cl)cnc(NC(=O)COC(=O)Cc2coc3ccc4ccccc4c23)c1Cl` gave S1P4 agonist 1, NPY-Y2 PAM-ag -14, NPY1 pot ag -33, NPY Y1 blocker 23*, NPY Y2 blocker 9, S1P4 antagonist -9, NPY1 antag conf 7 and NPY-Y2 antag ct 6.
`CC(C)c1nnc(NC(=O)c2cccnc2)s1` gave S1P4 agonist -2, NPY-Y2 PAM-ag 16, NPY1 pot ag 10, NPY Y1 blocker 4, NPY Y2 blocker 2 and S1P4 antagonist 2.
Cc1onc(-c2ccccc2Cl)c1C(=O)N1CCCc2ccccc21 was read as S1P4 agonist -1, NPY-Y2 PAM-ag -3, NPY1 pot ag -5, NPY Y1 blocker -3, NPY Y2 blocker -1 and S1P4 antagonist 3.
For CCCCNC(=S)N(C)/N=C/c1ccc2c(c1)OCO2 the results were S1P4 agonist 0, NPY-Y2 PAM-ag -17, NPY1 pot ag -21, NPY Y1 blocker 22*, NPY Y2 blocker 10, S1P4 antagonist 2, NPY1 antag conf 9 and NPY-Y2 antag ct 11.
